Laboratory results reported in ChEMBL document CHEMBL2406929, “An optimized pyrimidinol multifunctional radical quencher” (ACS Med Chem Lett, 2013).
Activity calls are given as the source filed them. The rule behind the calls is not given here.

Columns and labels:
[1] = Effect on total ATP level in CoQ10-deficient human GM17932 cells at 10 uM after 48 hrs by bioluminescence assay relative to control; type: functional
How it was run: (§1)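 Total cellular ATP measured in CoQ10-deficient and FRDA lymphocytes grown in glucose-free medium supplemented with galactose, so that cells rely on oxidative phosphorylation. Compounds tested at 5, 10 and 25 μM for 48 h, added from DMSO (final <0.5%). ATP expressed as % of untreated control.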

[2] = Effect on total ATP level in human Friedreich's ataxia lymphocytes at 25 uM after 48 hrs by bioluminescence assay relative to control; type: functional; how it was run: as §1
[3] = Effect on total ATP level in CoQ10-deficient human GM17932 cells at 25 uM after 48 hrs by bioluminescence assay relative to control; type: functional; how it was run: as §1
[4] = species on record: Homo sapiens; test: Cytoprotective activity against diethyl maleate-induced loss of mitochondrial membrane integrity in human Friedreich's ataxia lymphocytes at 100 nM incubated overnight prior to diethyl maleate-treatment measured after 140 mins by TMRM staining-based FACS flow cytometric analysis relative to control; type: functional
How it was run: (§2)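 Δψm in FRDA lymphocytes after diethyl maleate treatment. Cells stained with 250 nM TMRM and analyzed by flow cytometry on the FL2-H channel, 10,000 events per sample. Result is the % of cells with intact Δψm (top-right quadrant). FCCP uncoupler used as positive control. Final DMSO <0.5%. Means ± SEM of three independent experiments run in duplicate.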

[5] = species on record: Homo sapiens; test: Antioxidant activity in human Friedreich's ataxia lymphocytes assessed as inhibition of diethyl maleate-induced lipid peroxidation at 100 to 500 nM incubated overnight prior to diethyl maleate-treatment measured after 120 mins by C11-BODIPY581/591 staining-based FACS flow cytometric analysis; type: functional
How it was run: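 Glutathione depletion by diethyl maleate in FRDA lymphocytes. Cells stained with C11-BODIPY581/591; oxidized green fluorescence read by FACS on the FL1-H channel. Lipid peroxidation taken as the increase in geometric mean fluorescence intensity relative to the untreated control, expressed as % scavenging activity. Compounds added from DMSO (final DMSO <0.5%). Mean ± SEM, n = 3.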

[6] = Effect on total ATP level in CoQ10-deficient human GM17932 cells at 5 uM after 48 hrs by bioluminescence assay relative to control; type: functional; how it was run: as §1
[7] = Effect on total ATP level in human Friedreich's ataxia lymphocytes at 10 uM after 48 hrs by bioluminescence assay relative to control; type: functional; how it was run: as §1
[8] = species on record: Homo sapiens; test: Cytoprotective activity against diethyl maleate-induced loss of mitochondrial membrane integrity in human Friedreich's ataxia lymphocytes at 250 nM incubated overnight prior to diethyl maleate-treatment measured after 140 mins by TMRM staining-based FACS flow cytometric analysis relative to control; type: functional; how it was run: as §2
[9] = species on record: Homo sapiens; test: Cytoprotective activity against diethyl maleate-induced loss of mitochondrial membrane integrity in human Friedreich's ataxia lymphocytes at 500 nM incubated overnight prior to diethyl maleate-treatment measured after 140 mins by TMRM staining-based FACS flow cytometric analysis relative to control; type: functional; how it was run: as §2
[10] = Effect on total ATP level in human Friedreich's ataxia lymphocytes at 5 uM after 48 hrs by bioluminescence assay relative to control; type: functional; how it was run: as §1
[11] = species on record: Homo sapiens; test: Reversal of 4-nitrobenzoate-induced reduction in mitochondrial ATP level in CoQ10-deficient human Friedreich's ataxia lymphocytes at 5 uM after 6 days by bioluminescence assay; type: functional
[12] = Cytoprotective activity against BSO-induced cell death in human Friedreich's ataxia fibroblasts preincubated for 12 hrs prior to BSO-treatment measured after 48 hrs by luminescence assay
[13] = species on record: Homo sapiens; test: Decrease in mitochondrial ATP level in CoQ10-deficient human Friedreich's ataxia lymphocytes at 5 uM after 6 days by bioluminescence assay; type: functional
[14] = species on record: Homo sapiens; test: Decrease in mitochondrial ATP level in CoQ10-deficient human Friedreich's ataxia lymphocytes at 5 uM after 6 days by bioluminescence assay in presence of 4-nitrobenzoate; type: functional
[15] = species on record: Homo sapiens; test: Decrease in total ATP level in human Friedreich's ataxia lymphocytes after 48 hrs by bioluminescence assay; type: functional; how it was run: as §1
[16] = species on record: Homo sapiens; test: Decrease in total ATP level in CoQ10-deficient human GM17932 cells after 48 hrs by bioluminescence assay; type: functional; how it was run: as §1
[17] = species on record: Homo sapiens; test: Reversal of 4-nitrobenzoate-induced reduction in mitochondrial ATP level in CoQ10-deficient human Friedreich's ataxia lymphocytes at 10 uM after 6 days by bioluminescence assay; type: functional

Compound	Activity [1] [%]	Activity [2] [%]	Activity [3] [%]	Activity [4] [%]	inhibition [5]	Activity [6] [%]	Activity [7] [%]	Activity [8] [%]	Activity [9] [%]	Activity [10] [%]	Activity [11]	EC50 [12] [nM]	Activity [13]	Activity [14]	Activity [15]	Activity [16]	Activity [17]
CCCCCCCCCCCCCCCCc1nc(N(C)C)nc(OC)c1O	106	80	90	81	Active	118	96	90	92	108	Active	25	–	–	–	–	–
CCCCCCCCCCCCCCCCc1nc(N(C)C)nc(OC)c1OC(C)=O	109	92	96	–	–	116	101	–	–	109	–	–	–	–	–	–	–
COc1nc(N(C)C)nc(CCCCCCCCCCOCC23CC4CC(CC(C4)C2)C3)c1O	97	72	64	63	Active	105	103	82	90	107	–	32	–	–	–	–	–
COC1=C(OC)C(=O)C(CCCCCCCCCCO)=C(C)C1=O [IDEBENONE]	46	3	2	18	–	80	46	26	45	73	–	551	Active	Active	Dose-dependent effect	Dose-dependent effect	–
Cc1nc(N(C)C)nc(CCCCCCCCCCO)c1O	86	28	46	25	–	99	46	37	56	77	–	456	–	–	–	–	–
CCCCCCCCCCC1=C(C)C(=O)C(OC)=C(OC)C1=O [DECYLUBIQUINONE]	99	63	63	60	–	100	76	82	90	93	–	56	–	–	Dose-dependent effect	Dose-dependent effect	–
COc1nc(N(C)C)nc(CCCCCCCCCCO)c1O	95	46	54	32	Active	102	66	48	68	80	Active	345	–	–	–	–	inactive
CCCCCCCCCCCCCCCCCCc1nc(N(C)C)nc(OC)c1O	98	102	96	39	Active	98	102	55	73	101	–	266	–	–	–	–	–
CCCCCCCCCCCCCCc1nc(N(C)C)nc(OC)c1O	97	55	65	77	Active	105	97	88	92	109	–	22	–	–	–	–	–
CCCCCCCCCCc1nc(N(C)C)nc(OC)c1O	83	58	58	68	–	96	87	80	88	94	–	68	–	–	–	–	–
